We go through 1 molecule from ChEMBL document CHEMBL5661984, “Allosteric ligands for the pharmacologically dark receptors GPR68 and GPR65” (Nature, 2015).

Test [1] is described as follows: Positive allosteric modulator activity at GPR68 E160K mutant transfected in human HEK293T cells assessed as proton-mediated calcium release at 10 uM incubated for 10 mins by Fluo-4 Direct calcium dye based FLIPR assay (reference value: 1.38 +/- 0.01 %). Particulars: HEK-293T, condition central nervous system disease.
A short description of test [2]: Positive allosteric modulator activity at GPR68 H269F mutant expressed in human HEK293T cells assessed as cAMP production in presence of H+ proton by Split-luciferase based luminescence counter analysis (reference value: 17.7+/-0.8 %). To be noted: HEK-293T, condition central nervous system disease. The method, boiled down:
(§1)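 Proton concentration-response of GPR68 (wild type or E160A/K/Q, R189L/M, H269F mutants) in transiently transfected HEK293-T cells. Read-out: GloSensor cAMP, with luciferin loading 90 min at 37°C at pH 8.4. Run with and without increasing modulator concentrations; 20 min at room temperature before luminescence. Proton KA fixed to the proton EC50 without modulator. KB, τA, α, β fitted globally with an operational allosteric model. n=4.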

Test [3] deals with T1, G-protein coupled receptor 68 (Homo sapiens, UniProt Q15743). As to the kind of experiment: Positive allosteric modulator activity at HA-tagged GPR68 expressed in human HEK293T cells assessed as activation of p42/p44 MAP kinase at pH 7.4 by immunoblotting analysis. The test is classed as cell-based. Particulars: filed as positive allosteric modulator. The method, boiled down:
(§2)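 HEK293 cells stably expressing N-terminal HA-tagged human GPR68 (vector-only line as control), selected with 250 μg/ml G418. Confluent cells were switched to Hams-F12 at pH 8.0 or 7.4 for 1 h, then given vehicle or 50 μM compound for 10 min. Lysate immunoblots were probed for HA, total VASP, p-p42/p44 and β-actin, read with infrared-fluorophore secondaries.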

A short description of test [4]: Positive allosteric modulator activity at GPR68 E160A mutant expressed in human HEK293T cells assessed as cAMP production in presence of H+ proton by Split-luciferase based luminescence counter analysis (reference value: 6.6+/-0.3 %). To be noted: HEK-293T, condition central nervous system disease. Put shortly:
as §1

The target of test [5] is T1, G-protein coupled receptor 68. The test is described as follows: Positive allosteric modulator activity at GPR68 expressed in human HEK293T cells assessed as proton-mediated calcium release at 10 uM incubated for 10 mins by Fluo-4 Direct calcium dye based FLIPR assay (reference value: 1.30 %). The format is functional, cell-based.
Test [6] can be described thus: Binding affinity to GPR68 H269F mutant expressed in human HEK293T cells assessed as cAMP production in presence of H+ proton by Split-luciferase based luminescence counter analysis. To be noted: condition central nervous system disease. The method, boiled down:
as §1

The nature of test [7]: Positive allosteric modulator activity at GPR68 R189L mutant transfected in human HEK293T cells assessed as proton-mediated calcium release at 10 uM incubated for 10 mins by Fluo-4 Direct calcium dye based FLIPR assay (reference value: 1.42 +/- 0.01 %). Particulars: HEK-293T, condition central nervous system disease.
The nature of test [8]: Binding affinity to GPR68 E160Q mutant expressed in human HEK293T cells assessed as cAMP production in presence of H+ proton by Split-luciferase based luminescence counter analysis. To be noted: condition central nervous system disease. The method, boiled down: as §1
The species entered for the next test is Mus musculus. The test is described as follows: Antipsychotic activity against GPR68 knockout C57BL/6 mouse assessed as cued memory retrieval by Morris water maze test. The format is functional, organism-based.
Test [9] can be described thus: Positive allosteric modulator activity at GPR68 E160K mutant expressed in human HEK293T cells assessed as cAMP production in presence of H+ proton by Split-luciferase based luminescence counter analysis (reference value: 6.70+/-0.08). The test is classed as cell-based. To be noted: HEK-293T. The method, boiled down: as §1
Test [10] can be described thus: Positive allosteric modulator activity at GPR68 H269F mutant expressed in human HEK293T cells assessed as cAMP production in presence of H+ proton by Split-luciferase based luminescence counter analysis (reference value: 5.75+/-0.03). The format is cell-based. To be noted: HEK-293T. The method, boiled down:
as §1

The target in test [11] is C-X-C chemokine receptor type 4 (Homo sapiens) (UniProt P61073). The test is described as follows: Antagonist activity against CXCR4 receptor (unknown origin) transfected in human HEK293T cells at 10 uM incubated for 15 mins in presence of AMD3100 by luminescence counter analysis. The test is classed as functional, cell-based. The method, boiled down:
(§3)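 HEK293-T cells transiently transfected with CXCR4 and the GloSensor cAMP reporter, plated in DMEM with 1% dialyzed FBS. Test compound at 10 μM in 20 mM HEPES/HBSS, pH 7.4, 15 min at room temperature. Agonist mode: luciferin (4 mM final) plus 200 nM isoproterenol added, 20 min. Antagonist mode: compound 10 min, then reference agonist at EC80 for 10 min, then luciferin/isoproterenol. Luminescence read. CXCL12 (1 or 3 μM) is the agonist control and AMD3100 (10 μM) the antagonist control. n=2.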

Test [12] shares this target. As to the kind of experiment: Agonist activity against CXCR4 receptor (unknown origin) transfected in human HEK293T cells at 10 uM incubated for 15 mins in presence of CXCL12 by luminescence counter analysis. The format is functional, cell-based. The method, boiled down:
as §3

Test [13] is described as follows: Positive allosteric modulator activity at GPR68 E160Q mutant expressed in human HEK293T cells assessed as cAMP production in presence of H+ proton by Split-luciferase based luminescence counter analysis (reference value: 6.83+/-0.09). To be noted: HEK-293T. The test is classed as cell-based. The method, boiled down:
as §1

Test [14] deals with T1, G-protein coupled receptor 68. As to the kind of experiment: Positive allosteric modulator activity at HA-tagged GPR68 expressed in human HEK293T cells assessed as activation of PKA at pH 7.4 by immunoblotting analysis. To be noted: filed as positive allosteric modulator. The format is cell-based. Put shortly: as §2
Test [15] in a line: Positive allosteric modulator activity at GPR68 R189M mutant expressed in human HEK293T cells assessed as cAMP production in presence of H+ proton by Split-luciferase based luminescence counter analysis (reference value: 6.71+/-0.03). Particulars: HEK-293T. The format is cell-based. Put shortly:
as §1

A short description of test [16]: Binding affinity to GPR68 E160K mutant expressed in human HEK293T cells assessed as cAMP production in presence of H+ proton by Split-luciferase based luminescence counter analysis. To be noted: condition central nervous system disease. The method, boiled down:
as §1

Test [17] is described as follows: Positive allosteric modulator activity at GPR68 H269F mutant transfected in human HEK293T cells assessed as proton-mediated calcium release at 10 uM incubated for 10 mins by Fluo-4 Direct calcium dye based FLIPR assay (reference value: 6.44 +/- 0.02). Particulars: HEK-293T. The test is classed as cell-based.
Test [18] is described as follows: Positive allosteric modulator activity at GPR68 R189M mutant transfected in human HEK293T cells assessed as proton-mediated calcium release at 10 uM incubated for 10 mins by Fluo-4 Direct calcium dye based FLIPR assay (reference value: 6.77 +/- 0.01). The format is cell-based. To be noted: HEK-293T.
Test [19] in a line: Positive allosteric modulator activity at GPR68 E160Q mutant expressed in human HEK293T cells assessed as cAMP production in presence of H+ proton by Split-luciferase based luminescence counter analysis (reference value: 17.0+/-1.5 %). To be noted: HEK-293T, condition central nervous system disease. The method, boiled down:
as §1

The nature of test [20]: Positive allosteric modulator activity at GPR68 R189L mutant expressed in human HEK293T cells assessed as cAMP production in presence of H+ proton by Split-luciferase based luminescence counter analysis (reference value: 7.20+/-0.03). The test is classed as cell-based. To be noted: HEK-293T. Put shortly:
as §1

A short description of test [21]: Positive allosteric modulator activity at GPR68 H269F mutant transfected in human HEK293T cells assessed as proton-mediated calcium release at 10 uM incubated for 10 mins by Fluo-4 Direct calcium dye based FLIPR assay (reference value: 1.57 +/- 0.01 %). To be noted: HEK-293T, condition central nervous system disease.
Test [22] can be described thus: Binding affinity to GPR68 E160A mutant expressed in human HEK293T cells assessed as cAMP production in presence of H+ proton by Split-luciferase based luminescence counter analysis. To be noted: condition central nervous system disease. Put shortly:
as §1

Activity calls are given as the source filed them. The rule behind the calls is not given here.

T1 sequence (Q15743 whole entry): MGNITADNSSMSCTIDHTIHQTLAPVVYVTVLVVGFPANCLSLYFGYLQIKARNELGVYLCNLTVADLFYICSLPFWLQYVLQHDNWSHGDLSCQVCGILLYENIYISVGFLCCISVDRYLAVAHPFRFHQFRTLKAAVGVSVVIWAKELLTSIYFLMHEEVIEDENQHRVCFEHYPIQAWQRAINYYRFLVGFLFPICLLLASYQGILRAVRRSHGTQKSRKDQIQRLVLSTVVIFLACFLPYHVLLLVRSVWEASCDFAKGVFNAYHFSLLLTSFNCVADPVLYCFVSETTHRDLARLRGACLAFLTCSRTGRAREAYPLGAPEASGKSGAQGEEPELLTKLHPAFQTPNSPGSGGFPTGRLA
C-X-C chemokine receptor type 4 (Homo sapiens), sequence (P61073 whole entry): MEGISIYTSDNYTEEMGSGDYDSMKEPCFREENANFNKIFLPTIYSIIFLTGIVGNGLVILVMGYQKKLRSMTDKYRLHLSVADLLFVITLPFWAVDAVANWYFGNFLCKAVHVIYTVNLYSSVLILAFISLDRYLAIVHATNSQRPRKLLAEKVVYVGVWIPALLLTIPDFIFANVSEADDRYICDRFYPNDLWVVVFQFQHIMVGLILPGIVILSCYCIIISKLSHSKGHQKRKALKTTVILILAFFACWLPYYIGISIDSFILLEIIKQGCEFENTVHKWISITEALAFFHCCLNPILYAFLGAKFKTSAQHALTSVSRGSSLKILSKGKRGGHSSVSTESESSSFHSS

Turning to `Nc1nc(NCc2ccccc2)nc(-c2ccccc2CO)n1` [Ogerin], the Emax at 10 µM in [1] is 1.12%; in test [7] it was 1.35%; in test [21] it was 1.56%. Moreover, the Emax in test [2] turned out to be 45.1%; in test [4], 11.7%; in test [5], 1.07%; in [19], 27.5%. For the same molecule, the result in test [3] and in test [14] was Active. The pKb was determined as 4.33 in test [6], 4.9 in test [8], 4.98 in [16] and 4.67 in test [22]. Besides, the outcome (in the test listed under Mus musculus; in [11]; in test [12]) was inactive. Moreover, the EC50 in test [9] is 0.0776 µM; in [10], 0.398 µM; in [13] it was 0.0269 µM; in [15] it was 0.191 µM; in test [17], 0.145 µM; in test [18], 0.155 µM. The EC50 in test [20] is 0.0437 µM.
